Screens (PubChem)
Hits are enriched below; roughly 3.1% of the tested compounds scored in any of these assays.
OX1R antag-1: OX1R (HCRTR1) antagonists, primary screen, fluorescence, CHO/OX1R cells, Fluo-8 calcium, orexin A | Orexin/Hypocretin receptor type 1 (Homo sapiens), O43613 | Fluo-8 calcium fluorescence | inhibition, % at 5 µM | actives 0.43% (n = 330,000);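 active = inhibition above its plate's threshold, mean inhibition of all tested compounds on the plate plus 3 SD, cut at about 37% in these data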
GalR3 antag: GalR3 antagonists in HEK293 cells, primary screen, cell-based, fluorescence readout. Galanin receptor type 3 (Homo sapiens), O60755. HEK293 GalR3-CNG cAMP membrane potential fluorescence; galR3 body fused to GalR1 C-terminus. inhibition, % at 3 µM. actives 0.44% (n = 360,000). AID 651719, 2012;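 active = inhibition above the screen-wide average plus 3 SD, cut at about 13% in these data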;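 note: forskolin and galanin both at EC90 stimulate the cells; cAMP rise reported by CNG channel membrane potential dye signal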
Target sequence (O60755 1-299 limits assumed): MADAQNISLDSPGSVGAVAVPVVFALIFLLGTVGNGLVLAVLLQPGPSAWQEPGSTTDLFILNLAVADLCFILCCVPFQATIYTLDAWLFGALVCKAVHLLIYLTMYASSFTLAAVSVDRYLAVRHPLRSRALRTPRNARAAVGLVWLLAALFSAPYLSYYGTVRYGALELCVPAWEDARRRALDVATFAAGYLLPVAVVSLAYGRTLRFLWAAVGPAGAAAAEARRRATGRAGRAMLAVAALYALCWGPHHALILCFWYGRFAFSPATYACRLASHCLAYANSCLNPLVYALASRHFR
OX1R antag-2: antagonists of human orexin 1 receptor (OX1R) | Orexin/Hypocretin receptor type 1 (Homo sapiens), O43613 | OX1R-expressing cells, FRET antagonist read-out | inhibition, % at 6.6 µM | actives 1.8% (n = 330,000); in the data active = inhibition mostly above about 38%, no sharp cut-off; inactive = mostly below about 40%
CHO parental Ca: ATP-evoked calcium signal inhibitors, parental CHO, primary screen, counter-screen for OX1R antagonist project, cell-based, fluorescence, Fluo-8 calcium dye. parental CHO-K1, ATP-induced calcium, Fluo-8 fluorescence. AID 463079, 2010. actives 0.63% (n = 330,000). inhibition, % at 5.6 µM;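 active = inhibition above that plate's mean sample inhibition plus 3 SD, cut at about 26% in these data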
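Assay system: parental CHO cells; Read-out basis: percent inhibition of ATP-evoked calcium rise, normalized to controls; Benchmarks: ATP and no-ATP DMSO wells; Compound dosing: single nominal dose of 5.6 µM per compound; Signal: Fluo-8 calcium dye fluorescence; Also added: ATP as calcium-mobilizing challenge; Repeats: singlicate.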
GPR7 antag: GPR7 receptor antagonists, primary screen, cell-based, fluorescence, single concentration; Neuropeptides B/W receptor type 1 (Homo sapiens), P48145; GPR7-expressing cells, fluorescence antagonist assay; inhibition, % at 4.4 µM; actives 1.1% (n = 290,000); in the data active = inhibition above about 16%, passing the limit was not always enough;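 note: cells stimulated with the agonist NPW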
Target sequence (P48145 whole entry, looked up): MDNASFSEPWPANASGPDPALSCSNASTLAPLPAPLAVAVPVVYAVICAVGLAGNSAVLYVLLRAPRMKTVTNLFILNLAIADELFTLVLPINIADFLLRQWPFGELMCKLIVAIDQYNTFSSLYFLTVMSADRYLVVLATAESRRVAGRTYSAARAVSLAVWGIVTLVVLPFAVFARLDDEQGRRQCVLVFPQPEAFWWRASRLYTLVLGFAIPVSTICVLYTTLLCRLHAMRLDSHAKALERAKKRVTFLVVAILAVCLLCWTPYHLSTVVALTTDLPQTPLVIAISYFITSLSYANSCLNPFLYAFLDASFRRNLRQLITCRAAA
Of the large screens only hits and unclear results are named; the others gave an inactive call.

O=C(Nc1c(Cl)ccc2nsnc12)c1ccc([N+](=O)[O-])o1	OX1R antag-2 57
O=C(CCNC(=O)C1CCN(S(=O)(=O)c2ccccc2)CC1)NCc1ccccc1Cl	none
Cc1csc(NC(=O)CSc2nnc(-c3ccoc3C)o2)n1	none
CN1CCCCC(NC(=O)c2ccc3ccccc3c2)C1=O (stereo not given)	none (no result: OX1R antag-1, OX1R antag-2, CHO parental Ca, GPR7 antag)
CCC(C)NC(=O)C(NS(=O)(=O)c1cccc2nsnc12)c1ccccc1 (stereo not given)	none
CCC(OC(=O)CN1C(=O)C(=O)c2ccccc21)C(=O)Nc1ccc(S(N)(=O)=O)cc1 (stereo not given)	OX1R antag-2 50
O=C(OCc1nnc(-c2ccc([N+](=O)[O-])cc2)o1)C1CCN(C(=O)c2ccc(F)cc2)CC1	OX1R antag-2 38 (no result: GPR7 antag)
O=C(Nc1c(Cl)ccc2nsnc12)c1ccc(Br)o1	none (no result: OX1R antag-1, OX1R antag-2, CHO parental Ca, GPR7 antag)
CCCCCc1ccc(OCCOCCn2c[n+](C)c3ccccc32)c(CCCCC)c1	GPR7 antag 40 (no result: OX1R antag-1, GalR3 antag, OX1R antag-2, CHO parental Ca)
Cc1noc(C)c1S(=O)(=O)N1CCCc2nc(-c3ccc(Br)cc3)ccc21	none (no result: OX1R antag-1, OX1R antag-2, CHO parental Ca, GPR7 antag)
COc1ccc(OC)c(NC(=O)CN(Cc2ccc(F)cc2)C2CCCCC2)c1	CHO parental Ca 45
COc1ccc(CN(CCC(C)C)S(=O)(=O)c2ccccc2Br)c(OC)c1	OX1R antag-2 38 (no result: GPR7 antag)
O=C1CSC(=S)N1/N=C/c1cc(Br)c(O)c(Br)c1	OX1R antag-1 89.9, CHO parental Ca 74.7 (no result: GalR3 antag)
CC1(C)CC(N2CCN(c3ccccc3)CC2)=CC(=[N+]2CCCC2)C1	none
O=[N+]([O-])c1cnccc1Nc1ccccc1	OX1R antag-2 57.7
Cn1c(O)c(N=NC(=O)CNC(=O)c2ccccc2)c2cc(Br)ccc21	none
CC(C)Cn1c(N)c(C(=O)COC(=O)c2ccc(O)cc2)c(=O)n(C)c1=O	none
CCn1c(=O)c(C(=O)Nc2nc3ccccc3[nH]2)c(O)c2ccccc21	OX1R antag-1 105.9, CHO parental Ca 97.6
O=C(Nc1ccc(Br)c(C(F)(F)F)c1)c1ccc(C(F)(F)F)cc1	OX1R antag-1 60, OX1R antag-2 62, CHO parental Ca 40
CC(=O)Oc1ccccc1/C=C/c1nc2ccccc2c(=O)o1	none
CCNc1nc(C)nc2c1oc1ccccc12	none
O=[N+]([O-])c1ccc(S(=O)(=O)NCCCc2ccccc2)cc1	none (no result: GPR7 antag)
COc1ccc(C)cc1N1CC(C(=O)OCc2nc(N)nc(Nc3ccccc3C)n2)CC1=O (stereo not given)	none (no result: OX1R antag-1, OX1R antag-2, CHO parental Ca, GPR7 antag)
CCN(C(=O)COc1cc(=O)n(CC)c2ccccc12)c1cc(Cl)ccc1OC	GPR7 antag 20.4
CCn1c(C)csc1=NC(=O)c1ccccc1	OX1R antag-2 75.7
O=C(CCC(=O)N1CCOc2ccccc21)Nc1cc(F)ccc1F	none
O=C1OCC2=C1C(c1ccc(F)cc1)c1cc3c(cc1N2)OCCO3 (stereo not given)	GPR7 antag 19.4 (no result: OX1R antag-1, OX1R antag-2, CHO parental Ca)
O=C(N/N=C/C=C\c1cccc([N+](=O)[O-])c1)c1cccnc1	OX1R antag-2 35.5
CCOC(=O)C(C)(C)CC#CCN(CC#Cc1ccccc1)S(=O)(=O)c1ccc(C)cc1	none (no result: OX1R antag-1, OX1R antag-2, CHO parental Ca, GPR7 antag)
Cc1noc(/C=C/Nc2ccc(F)cc2F)c1[N+](=O)[O-]	none
COC(=O)c1ccc(CSc2nnc(N)s2)cc1	GPR7 antag 19.4
O=[N+]([O-])c1ccc(-c2ccc(C=Nc3cccc4ccccc34)o2)cc1	OX1R antag-2 48
CCN(CC)S(=O)(=O)c1ccc(NCCc2ccccn2)nc1	none
COc1ccc(C(NC(=O)c2c(F)c(F)c(F)c(F)c2F)c2ccccc2)cc1 (stereo not given)	GPR7 antag 31.5
COC(=O)N1C[C@@H]2Oc3nccnc3O[C@@H]2C[C@@H]1c1ccccc1Br	none (no result: OX1R antag-1, OX1R antag-2, CHO parental Ca, GPR7 antag)
O=C(NNc1ccc([N+](=O)[O-])cc1[N+](=O)[O-])c1ccco1	OX1R antag-2 86 (no result: GalR3 antag)
CCN(C(=O)COC(=O)c1ccco1)c1c(N)n(Cc2ccccc2)c(=O)[nH]c1=O	none (no result: GPR7 antag)
C[N+]1(CC(=O)OCCCC2CCCCC2)CCCC1	none
CCCCn1c(N)c(N(CC(C)C)C(=O)c2ccc(C)c(S(=O)(=O)N3CCCCC3)c2)c(=O)[nH]c1=O	none (no result: GPR7 antag)
COCCn1c(C)cc(C(=O)CN2C(=O)NC3(CCCCCCC3)C2=O)c1C	OX1R antag-2 63
COc1cccc(C=Nc2ccc(N3CCOCC3)cc2)c1O	none
C/C(=N\NC(=O)CCc1c(C)n[nH]c1C)c1ccc([N+](=O)[O-])cc1	none
Cc1ccccc1-c1cc2c(nn1)-c1ccccc1C2=O	OX1R antag-2 72
O=C(O)c1cccc(NC(=O)c2ccc3c(c2)C(=O)N(CC2CCCO2)C3=O)c1 (stereo not given)	OX1R antag-2 56
CN(c1ccc(NC(=O)CCc2cn(Cc3ccc(Br)cc3)c3ccccc23)cc1)c1ccccn1	none (no result: OX1R antag-1, OX1R antag-2, CHO parental Ca, GPR7 antag)
CN(C)CCN(C)C1CN(Cc2ccc(F)cc2)S(=O)(=O)C1 (stereo not given)	none (no result: OX1R antag-1, OX1R antag-2, CHO parental Ca, GPR7 antag)
CC(OC(=O)Nc1cccc(Cl)c1)C(=O)O (stereo not given)	none
CC(=O)N1CCN(C(=O)COC(=O)/C=C/c2ccccc2[N+](=O)[O-])CC1	OX1R antag-2 37 (no result: GPR7 antag)
O=C(CCCc1nc(-c2ccc(Cl)cc2)no1)NC1CCCC1	CHO parental Ca 48
COc1ccc(S(=O)(=O)N2CCCCC2)cc1NC(=O)c1c(F)cccc1Cl	none (no result: OX1R antag-1, OX1R antag-2, CHO parental Ca, GPR7 antag)
Oc1ccc(Br)cc1-c1cc(-c2ccc(Cl)cc2)n[nH]1	CHO parental Ca 50
C=CCn1c(=O)[nH]c2nc3cc(N=CN(C)C)c(C)cc3nc2c1=O	OX1R antag-2 73.2
O=S(=O)(c1cccc(Br)c1)N1CCN(c2ccnc3cc(Cl)ccc23)CC1	CHO parental Ca 35
C=C(C)C(O)CC/C(C)=C/Cc1c(O)ccc(C(=O)/C=C/c2ccc(O)cc2)c1O (stereo not given)	CHO parental Ca 31 (no result: GPR7 antag)
O=C(/C=C/[C@H]1O[C@@H](n2cnc3c(NC(=O)c4ccccc4)ncnc32)[C@H](O)[C@@H]1O)NCc1cccc2ccccc12	none (no result: OX1R antag-1, OX1R antag-2, CHO parental Ca, GPR7 antag)
CC(=O)c1cccc(NC(=O)c2ccc(C)c(S(=O)(=O)N3CCOCC3)c2)c1	none
COCCOc1nc2c(c(=O)n(C)c(=O)n2C)n1Cc1cccc(OC)c1	CHO parental Ca 45
COC(=O)c1cccc(NC(=O)/C=C/c2ccc3c(c2)OCO3)c1	OX1R antag-2 52
Cc1ccc([N+](=O)[O-])c(C(=O)N/N=C/c2cccnc2)c1	OX1R antag-2 41.5
CCCC(=O)NC1=C(Cl)C(=O)c2ccccc2C1=O	none (no result: OX1R antag-1, OX1R antag-2, CHO parental Ca, GPR7 antag)
